How the values were obtained:
[1] = molecular target: Tyrosine-protein kinase BTK (Homo sapiens, UniProt Q06187); test: Inhibition of full length human wild type his-tagged BTK expressed in Sf9 cells using biotinylated peptide as substrate after 1 hr by Fluorescence assay
Liver microsome [2] = test: Stability in rat liver microsomes assessed as compound remaining; type: ADME
Liver = test: Stability in mouse liver microsomes assessed as compound remaining; type: ADME
[3] = Permeability of the compound by PAMPA; type: physicochemical; settings: read-out: permeability
[4] = Apparent permeability from apical to basolateral side of human Caco2 cells; type: ADME, cell-based; settings: Caco-2
[5] = Apparent permeability from basolateral to apical side of human Caco2 cells; type: ADME, cell-based; settings: Caco-2
[6] = Aqueous solubility of the compound at pH 1; type: physicochemical
[7] = Aqueous solubility of the compound at pH 6; type: physicochemical
[8] = Cmax in CD1 mouse at 30 mg/kg, ip; type: ADME, organism-based; design: dose 30 mg/kg, route intraperitoneal; settings: in vivo
Outline: (§1)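 Mouse PK: single 30 mg/kg dose given IP as a Methocel suspension. Cmax, total AUC and t1/2 were taken from plasma exposure after dosing.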

[9] = AUC (total) in CD1 mouse at 30 mg/kg, ip; type: ADME, organism-based; design: dose 30 mg/kg, route intraperitoneal; settings: plasma; outline: as §1
[10] = Half life in CD1 mouse at 30 mg/kg, ip; type: ADME, organism-based; design: dose 30 mg/kg, route intraperitoneal; settings: in vivo; outline: as §1
Liver microsome [11] = test: Stability in human liver microsomes assessed as compound remaining; type: ADME
[12] = Selectivity ratio of IC50 for JAK2 (unknown origin) to IC50 for full length human wild type his-tagged BTK expressed in Sf9 cells
[13] = Selectivity ratio of IC50 for Flt3 (unknown origin) to IC50 for full length human wild type his-tagged BTK expressed in Sf9 cells
[14] = Selectivity ratio of IC50 for ITK (unknown origin) to IC50 for full length human wild type his-tagged BTK expressed in Sf9 cells

Tyrosine-protein kinase BTK, sequence (Q06187 whole entry): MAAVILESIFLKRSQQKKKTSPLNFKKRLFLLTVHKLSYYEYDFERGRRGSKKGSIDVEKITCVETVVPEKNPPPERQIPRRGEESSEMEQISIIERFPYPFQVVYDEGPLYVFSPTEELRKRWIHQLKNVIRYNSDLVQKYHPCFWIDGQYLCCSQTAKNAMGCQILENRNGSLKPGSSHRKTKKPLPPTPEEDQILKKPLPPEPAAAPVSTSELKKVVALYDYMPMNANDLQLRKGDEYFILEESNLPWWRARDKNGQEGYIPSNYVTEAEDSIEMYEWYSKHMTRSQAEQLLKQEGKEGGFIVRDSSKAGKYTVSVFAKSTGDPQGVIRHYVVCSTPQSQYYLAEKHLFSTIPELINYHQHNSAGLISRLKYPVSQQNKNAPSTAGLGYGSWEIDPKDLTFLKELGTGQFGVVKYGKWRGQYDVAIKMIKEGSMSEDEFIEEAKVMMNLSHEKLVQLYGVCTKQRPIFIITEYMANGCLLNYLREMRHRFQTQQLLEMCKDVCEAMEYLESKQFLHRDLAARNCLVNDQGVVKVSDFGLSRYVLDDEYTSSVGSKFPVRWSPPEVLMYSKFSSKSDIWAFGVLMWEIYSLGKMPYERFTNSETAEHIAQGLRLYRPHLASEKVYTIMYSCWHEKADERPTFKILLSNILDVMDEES

## Cn1cnc2c(Nc3ccc(C(=O)N4CCOCC4)cc3)nc(-c3cccc(NC(=O)c4ccc(C(C)(C)C)cc4)c3)cc21
[1]
  IC50: 0.15 µM

## CC(C)(C)c1ccc(C(=O)Nc2cccc(-c3nc(Nc4ccc(C(=O)N5CCOCC5)cc4)c4cccn4n3)c2)cc1
[1]
  IC50: > 50 µM

## Cc1c(NC(=O)c2ccc(C(C)(C)C)cc2)cccc1-c1nc(Nc2ccc(C(=O)N3CCOCC3)cc2)c2nc[nH]c2n1
Liver microsome [2]
  Stability: 36%
Liver
  Stability: 68%
[3]
  Papp: 403 nm/s
[4]
  Papp A→B: < 15 nm/s
[5]
  Papp B→A: < 15 nm/s
[6]
  solubility: < 1 µg/mL
[7]
  solubility: < 1 µg/mL
[8]
  Cmax: 3.8 µM
[9]
  AUC: 32.5 µM·h
[10]
  half-life: 4.3 h
Liver microsome [11]
  Stability: 14%

## CC(C)(C)c1ccc(C(=O)Nc2cccc(-c3nccc(Nc4ccc(C(=O)N5CCOCC5)cc4)n3)c2)cc1
[1]
  IC50: > 50 µM

## Cc1c(NC(=O)c2ccc(C(C)(C)C)cc2)cccc1-c1nc(Nc2ccc(C(=O)N3CCOCC3)cc2)c2ncn(CCCc3ccccc3)c2n1
[1]
  IC50: > 50 µM
[12]
  Ratio IC50: 1
[13]
  Ratio IC50: 0.1
[14]
  Ratio IC50: 1
